Data from ChEMBL document CHEMBL5712085, “Inhibition of SMYD2 Sensitized Cisplatin to Resistant Cells in NSCLC Through Activating p53 Pathway” (2019).
The source made the active and inactive calls. No cut-off for these calls is given here.

Tests used:
[1] = test system: NCI-H460; experiment: Induction of apoptosis in human NCI-H460 cells assessed as viable cells at 10 uM after 48 hrs by annexin-V/PI staining based flow cytometry (reference value: 98.42%); format: functional; settings: NCI-H460, Lung, read-out: Activity
[2] = test system: NCI-H460; experiment: Potentiation of CDDP-induced apoptosis in human NCI-H460 cells assessed as viable cells at 2 uM measured after 48 hrs by annexin-V/PI staining based flow cytometry; format: functional; settings: NCI-H460, Lung, read-out: Activity
[3] = test system: NCI-H460; experiment: Induction of apoptosis in human CDDP-resistant NCI-H460 cells assessed as viable cells at 10 uM after 48 hrs by annexin-V/PI staining based flow cytometry (reference value: 95.44%); format: functional; settings: NCI-H460, Lung, read-out: Activity
[4] = test system: NCI-H460; experiment: Potentiation of CDDP-induced apoptosis in human NCI-H460 cells assessed as late apoptotic cells at 2 uM measured after 48 hrs by annexin-V/PI staining based flow cytometry; format: functional, Lung
[5] = test system: NCI-H460; experiment: Potentiation of CDDP-induced apoptosis in human NCI-H460 cells assessed as necrotic cells at 2 uM measured after 48 hrs by annexin-V/PI staining based flow cytometry; format: functional, Lung
[6] = test system: NCI-H460; experiment: Potentiation of CDDP-induced apoptosis in human CDDP-resistant NCI-H460 cells assessed as late apoptotic cells at 2 uM measured after 48 hrs by annexin-V/PI staining based flow cytometry; format: functional, Lung
[7] = test system: A549; experiment: Potentiation of Taxol-induced cytotoxicity in human A549 cells assessed as cell viability at 2 uM measured after 48 hrs by MTT assay; format: functional, cell-based; settings: Lung
[8] = test system: NCI-H460; experiment: Induction of apoptosis in human NCI-H460 cells assessed as late apoptotic cells at 10 uM after 48 hrs by annexin-V/PI staining based flow cytometry (reference value: 0.02%); format: functional, Lung
[9] = test system: NCI-H460; experiment: Potentiation of CDDP-induced apoptosis in human CDDP-resistant NCI-H460 cells assessed as early apoptotic cells at 2 uM measured after 48 hrs by annexin-V/PI staining based flow cytometry; format: functional, Lung
[10] = test system: NCI-H460; experiment: Induction of apoptosis in human NCI-H460 cells assessed as necrotic cells at 10 uM after 48 hrs by annexin-V/PI staining based flow cytometry (reference value: 1.53%); format: functional, Lung
[11] = test system: NCI-H460; experiment: Potentiation of VCR-induced cytotoxicity in human NCI-H460 cells assessed as cell viability at 2 uM measured after 48 hrs by MTT assay; format: functional, cell-based; settings: Lung
[12] = test system: NCI-H460; experiment: Induction of apoptosis in human CDDP-resistant NCI-H460 cells assessed as necrotic cells at 10 uM after 48 hrs by annexin-V/PI staining based flow cytometry (reference value: 0.03%); format: functional, Lung
[13] = test system: NCI-H460; experiment: Potentiation of Taxol-induced cytotoxicity in human NCI-H460 cells assessed as cell viability at 2 uM measured after 48 hrs by MTT assay; format: functional, cell-based; settings: Lung
[14] = test system: NCI-H460; experiment: Potentiation of CDDP-induced apoptosis in human CDDP-resistant NCI-H460 cells assessed as necrotic cells at 2 uM measured after 48 hrs by annexin-V/PI staining based flow cytometry; format: functional, Lung
[15] = test system: A549; experiment: Potentiation of VCR-induced cytotoxicity in human A549 cells assessed as cell viability at 2 uM measured after 48 hrs by MTT assay; format: functional, cell-based; settings: Lung
[16] = test system: NCI-H460; experiment: Induction of apoptosis in human NCI-H460 cells assessed as early apoptotic cells at 10 uM after 48 hrs by annexin-V/PI staining based flow cytometry (reference value: 0.02%); format: functional, Lung
[17] = test system: NCI-H460; experiment: Potentiation of CDDP-induced apoptosis in human CDDP-resistant NCI-H460 cells assessed as viable cells at 2 uM measured after 48 hrs by annexin-V/PI staining based flow cytometry; format: functional; settings: NCI-H460, Lung, read-out: Activity
[18] = test system: NCI-H460; experiment: Induction of apoptosis in human CDDP-resistant NCI-H460 cells assessed as late apoptotic cells at 10 uM after 48 hrs by annexin-V/PI staining based flow cytometry (reference value: 0.03%); format: functional, Lung
[19] = test system: NCI-H460; experiment: Induction of apoptosis in human CDDP-resistant NCI-H460 cells assessed as early apoptotic cells at 10 uM after 48 hrs by annexin-V/PI staining based flow cytometry (reference value: 0.03%); format: functional, Lung
[20] = test system: NCI-H460; experiment: Potentiation of CDDP-induced apoptosis in human NCI-H460 cells assessed as early apoptotic cells at 2 uM measured after 48 hrs by annexin-V/PI staining based flow cytometry; format: functional, Lung
[21] = test system: Mus musculus; experiment: Downregulation of p53K370me protein expression in Balb/c mouse tumor xenografted with CDDP-resistant NCI-H460 cells at 40 mg/kg/day ip by Western blot analysis in presence of cisplatin; format: functional, organism-based
How it was run: (§1)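 Excised tumors came from NCI-H460/CDDP flank xenografts in male BALB/c mice (saline, inhibitor 40 mg/kg daily i.p., CDDP 4.0 mg/kg every 3 days i.p., or the combination; 2 weeks). They were stored at −80°C. Protein extracts were run on 10–15% SDS-PAGE, transferred to PVDF, probed with primary and HRP secondary antibodies, detected by ECL and normalized to β-actin.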

[22] = test system: Mus musculus; experiment: Downregulation of p53K370me protein expression in Balb/c mouse tumor xenografted with CDDP-resistant NCI-H460 cells at 40 mg/kg/day ip by Western blot analysis; format: functional, organism-based; how it was run: as §1
[23] = test system: NCI-H460; experiment: Antitumor activity against human CDDP-resistant NCI-H460 cells xenografted in Balb/c mouse assessed as slight decrease in tumor growth at 40 mg/kg/day i.p; format: functional, organism-based; settings: Lung, route ip
How it was run: (§2)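 Male BALB/c mice aged 7–8 weeks received NCI-H460/CDDP cells (5 × 10^6 in 100 μl PBS) subcutaneously into the right flank. At a mean tumor volume of 100 mm3, mice were randomized (n = 6 per group) to saline, inhibitor 40 mg/kg once daily i.p., CDDP 4.0 mg/kg every 3 days i.p., or the combination. Tumor growth was followed for 2 weeks.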

[24] = test system: NCI-H460; experiment: Antitumor activity against human CDDP-resistant NCI-H460 cells xenografted in Balb/c mouse assessed as inhibition of tumor growth at 40 mg/kg/day i.p in presence of cisplatin; format: functional, organism-based; settings: Lung, route ip; how it was run: as §2
[25] = test system: A549; experiment: Cytotoxicity against human A549 cells assessed as inhibition of cell growth measured after 48 hrs by MTT assay; format: functional, cell-based; settings: Lung
How it was run: (§3)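 Cells were grown in RPMI-1640 with 10% FBS, seeded at 1 × 10^5 cells/ml, left overnight and treated with a range of concentrations for 48 h. MTT (2.5 mg/ml in PBS) was added for 4 h at 37°C. Plates were centrifuged, the medium removed and the formazan dissolved in DMSO. OD was read at 570 nm.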

[26] = test system: NCI-H460; experiment: Cytotoxicity against human NCI-H460 cells assessed as inhibition of cell growth measured after 48 hrs by MTT assay; format: functional, cell-based; settings: Lung; how it was run: as §3

With `CCN(C(=O)CO)[C@H]1CN(/C(=N\C#N)Nc2cccc(OC(F)F)c2)N=C1c1ccc(Cl)c(Cl)c1` the viability at 10 µM [1] was 97.6%, the viability at 2 µM [2] was 0.5% and the viability at 10 µM [3] was 85.2%. For the same compound, the Activity [4] was 84.74%, the Activity [5] was 0.04% and the Activity [6] was 66.1%. The Activity [7] was “inactive”, the Activity [8] was 0.26% and the Activity [9] was 5.21%. The Activity [10] was 2.08%, the Activity [11] was “inactive” and the Activity [12] was 4.72%. For the same compound, the Activity [13] was “inactive”, the Activity [14] was 19.75% and the Activity [15] was “inactive”. The Activity [16] was 0.03%, the viability at 2 µM [17] was 8.94% and the Activity [18] was 7.55%. It also gave an Activity [19] of 1.53% and an Activity [20] of 14.7%.

For `O=C1COc2c(CCNCCN(C(=O)CCNCCc3ccc(Cl)c(Cl)c3)C3CCCCC3)ccc(O)c2N1`, the inhibition [21] was “Active”, the inhibition [22] was “Active” and the Activity [23] was “Active”. For the same compound, the Activity [24] was “Active”.

With `CCC1=C[C@@H]2CN(C1)Cc1c([nH]c3ccccc13)[C@@](C(=O)OC)(c1cc3c(cc1OC)N(C)[C@H]1[C@@](O)(C(=O)OC)[C@H](OC(C)=O)[C@]4(CC)C=CCN5CC[C@]31[C@@H]54)C2` the Activity [25] was “Dose-Dependent Effect” and the Activity [26] was “Dose-Dependent Effect”.

For `CC[C@]1(O)C[C@H]2CN(CCc3c([nH]c4ccccc34)[C@@](C(=O)OC)(c3cc4c(cc3OC)N(C=O)[C@H]3[C@@](O)(C(=O)OC)[C@H](OC(C)=O)[C@]5(CC)C=CCN6CC[C@]43[C@@H]65)C2)C1`, the Activity [25] was “Dose-Dependent Effect” and the Activity [26] was “Dose-Dependent Effect”.

With `CC(=O)O[C@H]1C(=O)[C@@]2(C)[C@H]([C@H](OC(=O)c3ccccc3)[C@]3(O)C[C@H](OC(=O)[C@H](O)[C@@H](NC(=O)c4ccccc4)c4ccccc4)C(C)=C1C3(C)C)[C@]1(OC(C)=O)CO[C@@H]1C[C@@H]2O` the Activity [25] was “Dose-Dependent Effect” and the Activity [26] was “Dose-Dependent Effect”.
